Data from ChEMBL document CHEMBL4257566, “Design, synthesis and structure-based optimization of novel isoxazole-containing benzamide derivatives as FtsZ modulators” (Eur J Med Chem, 2018).
Values after ≈ are worked out from the molar mass of the structure shown. Active and inactive are the calls of the source. No cut-off for these calls is given here.

Columns and labels:
Staphylococcus aureus [1] = test: Antibacterial activity against Staphylococcus aureus ATCC 25923 after 24 hrs by broth microdilution based CLSI method; assay type: functional; conditions: ATCC 25923, 24 h
Staphylococcus aureus [2] = test: Bactericidal activity against Staphylococcus aureus ATCC 25923 incubated for 24 hrs followed by plating onto tryptic soy agar plates and further incubated for 24 hrs by broth microdilution based CLSI method; assay type: functional; conditions: ATCC 25923, 24 h
Staphylococcus aureus [3] = test: Selectivity ratio of MBC for Staphylococcus aureus ATCC 25923 to MIC for Staphylococcus aureus ATCC 25923; assay type: functional
Bacillus subtilis [4] = test: Antibacterial activity against Bacillus subtilis ATCC 9372 after 24 hrs by broth microdilution based CLSI method; assay type: functional; conditions: ATCC 9372, 24 h
Bacillus pumilus [5] = test: Antibacterial activity against Bacillus pumilus CMCC63202 after 24 hrs by broth microdilution based CLSI method; assay type: functional; conditions: CMCC63202, 24 h
Staphylococcus aureus [6] = test: Antibacterial activity against methicillin-resistant Staphylococcus aureus ATCC 43300 after 24 hrs by broth microdilution based CLSI method; assay type: functional; conditions: ATCC 43300, 24 h
Staphylococcus aureus [7] = test: Antibacterial activity against clinical isolate of penicillin-resistant Staphylococcus aureus after 24 hrs by broth microdilution based CLSI method; assay type: functional
Escherichia coli = test: Antibacterial activity against Escherichia coli ATCC 25922 after 24 hrs by broth microdilution based CLSI method; assay type: functional; conditions: ATCC 25922, 24 h
Pseudomonas aeruginosa = test: Antibacterial activity against Pseudomonas aeruginosa ATCC 27853 after 24 hrs by broth microdilution based CLSI method; assay type: functional; conditions: ATCC 27853, 24 h
HeLa = test: Cytotoxicity in human HeLa cells assessed as reduction in cell viability after 36 hrs by MTT assay; assay type: cell-based
Method in brief: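 HeLa cells seeded at 10⁴ cells/well and left overnight, then exposed to compound for 36 h. MTT (5 mg/mL solution) added for 4 h at 37 °C, medium replaced by DMSO for 10 min, absorbance read at 570 nm.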

[8] = molecular target: T1, Cell division protein FtsZ (Bacillus subtilis (strain 168)) (UniProt P17865); test: Induction of Bacillus subtilis FtsZ polymerization at 10 ug/ml in presence of GTP by microtiter plate-based light-scattering assay
T1 sequence (whole entry): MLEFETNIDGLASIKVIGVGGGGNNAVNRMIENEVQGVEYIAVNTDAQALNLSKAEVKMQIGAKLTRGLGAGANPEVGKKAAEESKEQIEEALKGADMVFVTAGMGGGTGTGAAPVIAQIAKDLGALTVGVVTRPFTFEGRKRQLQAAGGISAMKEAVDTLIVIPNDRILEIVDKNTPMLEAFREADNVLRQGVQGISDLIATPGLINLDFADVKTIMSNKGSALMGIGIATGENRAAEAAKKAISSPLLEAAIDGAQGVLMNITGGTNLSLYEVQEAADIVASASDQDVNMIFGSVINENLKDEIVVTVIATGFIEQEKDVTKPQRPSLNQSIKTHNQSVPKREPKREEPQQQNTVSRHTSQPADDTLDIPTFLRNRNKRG
Method in brief: (§1)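 Recombinant purified B. subtilis FtsZ (5 µM) with 1 mM GTP in 50 mM MES, 50 mM KCl, 2 mM magnesium acetate, compound 0–10 µg/mL. Polymerization followed as light scattering (A340) continuously at 25 °C for 30 min. DMSO vehicle and a non-FtsZ control were included.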

Bacillus subtilis [9] = test: Potency index, ratio of PC190723 MIC to test compound MIC for antibacterial activity against Bacillus subtilis ATCC 9372 after 24 hrs by broth microdilution based CLSI method
[10] = molecular target: T1, Cell division protein FtsZ (Bacillus subtilis (strain 168)); test: Induction of Bacillus subtilis FtsZ polymerization in presence of GTP by microtiter plate-based light-scattering assay; method in brief: as §1
Staphylococcus aureus [11] = test: Bactericidal activity against methicillin-resistant Staphylococcus aureus ATCC 43300 incubated for 24 hrs followed by plating onto tryptic soy agar plates and further incubated for 24 hrs by broth microdilution based CLSI method; assay type: functional; conditions: ATCC 43300, 24 h
Method in brief: (§2)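 MBC taken from the CLSI broth microdilution plates. These held 2-fold serial dilutions from 64 to 0.125 µg/mL in cation-adjusted Mueller-Hinton broth, seeded with log-phase bacteria and incubated aerobically for 24 h at 37 °C. Well aliquots were plated on TSA and colonies counted after 24 h. MBC is the lowest concentration giving a ≥3-log CFU reduction.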

Staphylococcus aureus [12] = test: Bactericidal activity against clinical isolate of penicillin-resistant Staphylococcus aureus incubated for 24 hrs followed by plating onto tryptic soy agar plates and further incubated for 24 hrs by broth microdilution based CLSI method; assay type: functional; method in brief: as §2
Staphylococcus aureus [13] = test: Bactericidal activity against methicillin-resistant Staphylococcus aureus ATCC 43300 assessed as reduction in viable bacterial count at 8 ug/ml after 24 hrs by time-kill assay; assay type: functional, organism-based
Method in brief: (§3)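 Growing culture diluted to about 10⁶ CFU/mL in CAMH broth containing compound, then shaken at 37 °C. At set times, samples were serially diluted tenfold in CAMH broth and three dilutions plated on TSA. CFU/mL counted after 24 h at 37 °C. Detection limit 10³ CFU/mL. Points are the mean of two independent runs, with SD.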

Staphylococcus aureus [14] = test: Antibacterial activity against methicillin-resistant Staphylococcus aureus ATCC 43300 infected in mouse assessed as reduction of bacterial burden in blood at 30 mg/kg, ip administered 0.1, 6 hrs postinfection and measured at 24 hrs post last dose; assay type: functional, organism-based
Mus musculus [15] = test: Toxicity in mouse infected with methicillin-resistant Staphylococcus aureus ATCC 43300 assessed as mouse death at 30 mg/kg, ip administered 0.1, 6 hrs postinfection and measured after 1 week; assay type: organism-based; conditions: in vivo, 168 h
Method in brief: (§4)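 KM mice (about 20 g) infected i.v. with 5.4 × 10⁷ CFU MRSA in 0.1 mL saline. Dosing i.p. in vehicle of 1% DMAC, 30% TEG, 7% HPβCD in water (final), with a vehicle-only group. Deaths recorded for one week after bacterial inoculation.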

Staphylococcus aureus [16] = test: Selectivity ratio of MBC for methicillin-resistant Staphylococcus aureus ATCC 43300 to MIC for methicillin-resistant Staphylococcus aureus ATCC 43300; assay type: functional
Method in brief: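 Ratio of MBC to MIC. Both come from the same CLSI broth microdilution run: 2-fold dilutions from 64 to 0.125 µg/mL in CAMH broth, 24 h at 37 °C. MIC is the last well without turbidity. MBC is the lowest concentration giving a ≥3-log CFU drop after plating on TSA for 24 h. Ratio 1–2 is read as bactericidal, ≥8 as bacteriostatic.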

Bacillus pumilus [17] = test: Potency index, ratio of PC190723 MIC to test compound MIC for Bacillus pumilus CMCC63202 after 24 hrs by broth microdilution based CLSI method; assay type: functional
Staphylococcus aureus [18] = test: Bactericidal activity against methicillin-resistant Staphylococcus aureus ATCC 43300 assessed as reduction in viable bacterial count at 0.5 times MIC after 24 hrs by time-kill assay; assay type: functional, organism-based; method in brief: as §3
Staphylococcus aureus [19] = test: Bactericidal activity against methicillin-resistant Staphylococcus aureus ATCC 43300 assessed as reduction in viable bacterial count at 1 to 2 times MIC after 12 hrs by time-kill assay; assay type: functional; method in brief: as §3
Staphylococcus aureus [20] = test: Bactericidal activity against methicillin-resistant Staphylococcus aureus ATCC 43300 assessed as reduction in viable bacterial count at 4 times MIC after 6 hrs by time-kill assay; assay type: functional, organism-based; method in brief: as §3
Bacillus pumilus [21] = test: Antibacterial activity against Bacillus pumilus CMCC63202 assessed as increase in bacterial cell length at 0.5 times MIC after 18 hrs by phase-contrast optical microscopic analysis; assay type: functional, organism-based
Method in brief: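 Harvested cells resuspended in PBS, spotted on poly-L-lysine (0.1% w/v) coated slides and cell length examined by phase-contrast microscopy at 40 magnification.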

Staphylococcus aureus [22] = test: Antibacterial activity against methicillin-resistant Staphylococcus aureus ATCC 43300 infected in mouse assessed as reduction of bacterial burden in blood at 30 mg/kg, ip administered 0.1, 3, 6, 9 and 12 hrs postinfection and measured at 24 hrs post last dose; assay type: functional, organism-based
[23] = molecular target: T1, Cell division protein FtsZ (Bacillus subtilis (strain 168)); test: Induction of Bacillus subtilis FtsZ assessed as increase in size of polymer at 10 ug/ml after 20 mins by transmission electron microscopic analysis
Method in brief: (§5)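 Purified B. subtilis FtsZ incubated with or without compound at room temperature for 20 min in polymerization buffer (50 mM MES, 50 mM KCl, 2 mM magnesium acetate, 1 mM GTP). Samples put on glow-discharged Formvar/carbon copper grids, negatively stained with 1% phosphotungstic acid for 1 min, imaged by TEM at 100 kV.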

[24] = molecular target: T1, Cell division protein FtsZ (Bacillus subtilis (strain 168)); test: Induction of Bacillus subtilis FtsZ assessed as increase in thickness of polymer size at 10 ug/ml after 20 mins by transmission electron microscopic analysis; method in brief: as §5
[25] = molecular target: T1, Cell division protein FtsZ (Bacillus subtilis (strain 168)); test: Induction of Bacillus subtilis FtsZ assessed as increase in bundling of protofilament at 10 ug/ml after 20 mins by transmission electron microscopic analysis; method in brief: as §5
Mus musculus [26] = test: Toxicity in mouse infected with methicillin-resistant Staphylococcus aureus ATCC 43300 assessed as mouse death at 30 mg/kg, ip administered 0.1, 3, 6, 9 and 12 hrs postinfection and measured after 1 week; assay type: organism-based; conditions: in vivo, 168 h; method in brief: as §4

Structure (SMILES)	MIC (Staphylococcus aureus [1]) [µg/mL]	MBC (Staphylococcus aureus [2]) [µg/mL]	Ratio (Staphylococcus aureus [3])	MIC (Bacillus subtilis [4]) [µg/mL]	MIC (Bacillus pumilus [5]) [µg/mL]	MIC (Staphylococcus aureus [6]) [µg/mL]	MIC (Staphylococcus aureus [7]) [µg/mL]	MIC (Escherichia coli) [µg/mL]	MIC (Pseudomonas aeruginosa) [µg/mL]	IC50 (HeLa) [µg/mL]	Activity [8]	Ratio (Bacillus subtilis [9])	MBC (Staphylococcus aureus [11]) [µg/mL]	MBC (Staphylococcus aureus [12]) [µg/mL]	also measured
CC[C@H]1OC(=O)[C@H](C)[C@@H](O[C@H]2C[C@@](C)(OC)[C@@H](O)[C@H](C)O2)[C@H](C)[C@@H](O[C@@H]2O[C@H](C)C[C@H](N(C)C)[C@H]2O)[C@](C)(OC)C[C@@H](C)C(=O)[C@H](C)[C@@H](O)[C@]1(C)O [CLARITHROMYCIN]	0.125 (≈ 0.167 µM)	4 (≈ 5.35 µM)	32												
CC(C)(C)c1ccc(-c2cc(COc3ccc(F)c(C(N)=O)c3F)on2)cc1	8 (≈ 20.7 µM)			0.03 (≈ 0.0776 µM)	0.25 (≈ 0.647 µM)	4 (≈ 10.4 µM)	8 (≈ 20.7 µM)	> 64	> 64	> 128	inactive	>16			
O=C(O)c1cn(C2CC2)c2cc(N3CCNCC3)c(F)cc2c1=O															Activity [10]: inactive
CC(=O)NC[C@H]1CN(c2ccc(N3CCOCC3)c(F)c2)C(=O)O1 [LINEZOLID]		32 (≈ 94.9 µM)		1 (≈ 2.96 µM)	1 (≈ 2.96 µM)	1 (≈ 2.96 µM)		> 64	> 64				32 (≈ 94.9 µM)	32 (≈ 94.9 µM)	Activity (Staphylococcus aureus [13]): Active; Activity (Staphylococcus aureus [14]): Active; Activity (Mus musculus [15]): Non-Toxic
CC(C)(C)c1ccc(-c2cc(COc3ccc(F)c(C(N)=O)c3F)no2)cc1	2 (≈ 5.18 µM)	4 (≈ 10.4 µM)	2	0.015 (≈ 0.0388 µM)	0.03 (≈ 0.0776 µM)	2 (≈ 5.18 µM)	4 (≈ 10.4 µM)	> 64	> 64	> 128	Active	32	2 (≈ 5.18 µM)	8 (≈ 20.7 µM)	Ratio (Staphylococcus aureus [16]): 1; Ratio (Bacillus pumilus [17]): 32; Activity (Staphylococcus aureus [18]): inactive; viable count (Staphylococcus aureus [19]): 1000 CFU/mL; Activity (Staphylococcus aureus [20]): Active; Activity (Bacillus pumilus [21]): Active; Activity (Staphylococcus aureus [22]): Active; Activity [23]: Active; Activity [24]: Active; Activity [25]: Active; Activity (Mus musculus [26]): Non-Toxic
